Source: paper PMC3673543 (Biochemistry, 2012)

Assays:
HIVNL4-3 = assay: Reverse transcriptase release into culture supernatant of MT-2 cells; type: cell-based, HIV
How it was run: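 MT-2 cells (500,000/well) were preincubated 1 h at 37 °C with test compound at a non-toxic concentration (≤5% cell death), then infected with H9-grown HIV NL4-3 (100,000 cpm RT activity per well, MOI <1). Virus control was infected cells plus water. Supernatants from days 2, 4 and 6 were PEG-precipitated and lysed. RT was measured as 3H-dTTP incorporation (poly rA-oligo dT, 1 h, 37 °C), as cpm/ml. Three separate experiments, each in triplicate.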

HIV = assay: Protection from HIV-induced cytopathic effect; type: cell-based; details: for Maximum protection from HIV cytopathic effects: neutral red dye
How it was run: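 MT-2 cells, a line highly susceptible to HIV and fully lysed by it, were used in triplicate wells. Finter's neutral red, a vital dye, served as read-out of inhibition of HIV-induced cytopathic effect, with water as control. Maximum percent protection was recorded together with the compound concentration at which it was reached.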

HIV TAR RNA [1] = assay: UV thermal denaturation of HIV TAR RNA with ligand; type: binding, HIV-1; details: 100 mM KCl; for ΔTm (at rdr = 1): pH 6.8, TAR RNA 1 μM/strand; for Tm: ligand/HIV TAR RNA complex, rdr = 1, 10 mM SC, 0.5 mM EDTA, pH 6.8, TAR RNA 1 μM/strand
HIV TAR RNA [2] = assay: Ethidium bromide displacement; type: binding, HIV-1; details: read-out: IC50 (ethidium bromide displacement); 100 mM KCl, 10 mM SC, 0.5 mM EDTA, pH 6.8; HIV TAR RNA 50 nM/strand
How it was run: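 Ethidium bromide at 1.25 μM is excited at 545 nm, and emission is scanned from 560 to 607 nm before and after adding TAR RNA. Under these conditions, less than 20% of the ethidium bromide is bound. Fluorescence displacement titration with test compound follows in the same buffer.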

tetraloop TAR RNA Mutant = assay: FID titration with Scatchard analysis on mutant TAR; type: binding, HIV-1; details: mutant tetraloop TAR 200 nM/strand; 100 mM KCl, pH 6.8; EtBr 5 μM
How it was run: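 Tetraloop TAR RNA–ethidium bromide complex in 100 mM KCl, 10 mM SC, 0.5 mM EDTA, pH 6.8, titrated with increasing test compound. The fall in fluorescence at 610 nm was followed. Normalized intensity was plotted against compound concentration, then transformed by Scatchard analysis to derive the binding constant.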

HIV TAR RNA [3] = assay: Ethidium bromide displacement titration with Scatchard analysis; type: binding, HIV-1; details: 100 mM KCl, 10 mM SC, 0.5 mM EDTA, pH 6.8; TAR RNA 200 nM/strand; EtBr 5 μM
How it was run: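 Fluorescent intercalator displacement: test compound titrated into ethidium bromide (5 μM) plus HIV TAR RNA (200 nM/strand) in 10 mM SC, 0.5 mM EDTA, pH 6.8 with 100 mM KCl. Salt series run at 50, 100 and 150 mM KCl. Excitation 545 nm, emission 560–607 nm. Scatchard plot slope gives the association constant K. For the salt series, log K was plotted against log [KCl] and fitted linearly.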

TAR = details: aminoglycosides targeted towards TAR binding; cited from earlier work
MT-2 cells = assay: Toxicity against MT-2 cells; type: cell-based; details: concentration where no more than 5% cell death
[4] = target: T1, Tat49-57 peptide, fluorescein/TAMRA FRET probe (HIV-1, UniProt P04608 49-57, not fully specified); assay: fluorescence intensity
T1 chain: RKKRRQRRR

Row | Molecule | protection / suppression of RT release (HIVNL4-3; day 2 post inoculation, vs virus control) | protection / suppression of RT release (HIVNL4-3; day 4, vs virus control) | protection / suppression of RT release (HIVNL4-3; day 6, vs virus control) | anti-HIV activity in the 96-well plate screening assay (HIV; HIV-induced cytopathic effect) | ΔTm (at rdr = 1) (HIV TAR RNA [1]) [°C] | Tm (HIV TAR RNA [1]) [°C] | IC50 (HIV TAR RNA [2]) [nM] | Ka (Scatchard analysis of FID titration) (tetraloop TAR RNA Mutant) | K (binding constant from Scatchard analysis of FID) (HIV TAR RNA [3]) [M⁻¹] | Maximum protection from HIV cytopathic effects (HIV; MT-2 cells) [%] | inhibitory effect (TAR) | ΔTm (at rdr = 1) (HIV TAR RNA [1]; listed as neomycin) | concentration at which maximum protection was achieved (HIV; MT-2 cells, HIV cytopathic effect) [µM] | 5% Toxicity (CT5) (MT-2 cells) [µM] | apparent K (half saturation) [4] [nM]
1 | NC[C@@H]1O[C@H](O[C@H]2[C@@H](O)[C@H](O[C@@H]3[C@@H](O)[C@H](N)C[C@H](N)[C@H]3O[C@H]3O[C@H](CN)[C@@H](O)[C@H](O)[C@H]3N)O[C@@H]2Cn2cc(-c3cccc(-c4cn(C[C@H]5O[C@@H](O[C@@H]6[C@@H](O)[C@H](N)C[C@H](N)[C@H]6O[C@H]6O[C@H](CN)[C@@H](O)[C@H](O)[C@H]6N)[C@H](O)[C@@H]5O[C@H]5O[C@@H](CN)[C@@H](O)[C@H](O)[C@H]5N)nn4)c3)nn2)[C@H](N)[C@@H](O)[C@@H]1O [DPA65] | 40-67% | 68-73% | 24-27% | inactive to weakly active | 9.3 | 78.2 | 36 | ~ 10^7 M^−1 | 1.39e+08 | – | – | – | – | – | –
2 | NC[C@@H]1O[C@H](O[C@H]2[C@@H](O)[C@H](O[C@@H]3[C@@H](O)[C@H](N)C[C@H](N)[C@H]3O[C@H]3O[C@H](CN)[C@@H](O)[C@H](O)[C@H]3N)O[C@@H]2Cn2cc(COCc3cn(C[C@H]4O[C@@H](O[C@@H]5[C@@H](O)[C@H](N)C[C@H](N)[C@H]5O[C@H]5O[C@H](CN)[C@@H](O)[C@H](O)[C@H]5N)[C@H](O)[C@@H]4O[C@H]4O[C@@H](CN)[C@@H](O)[C@H](O)[C@H]4N)nn3)nn2)[C@H](N)[C@@H](O)[C@@H]1O [DPA51] | – | – | – | – | 10.2 | 79.1 | 56 | – | 1.17e+08 | – | – | – | – | – | –
3 | NC[C@@H]1O[C@H](O[C@H]2[C@@H](O)[C@H](O[C@@H]3[C@@H](O)[C@H](N)C[C@H](N)[C@H]3O[C@H]3O[C@H](CN)[C@@H](O)[C@H](O)[C@H]3N)O[C@@H]2CO)[C@H](N)[C@@H](O)[C@@H]1O [Neomycin, Neomycin B tri-sulfate, reference compound] | – | – | – | – | 0.2 | 69.1 | 417 | – | – | 9 | less than 1 μM | no thermal stabilization | – | – | –
4 | NC[C@@H]1O[C@H](O[C@H]2[C@@H](O)[C@H](O[C@@H]3[C@@H](O)[C@H](N)C[C@H](N)[C@H]3O[C@H]3O[C@H](CN)[C@@H](O)[C@H](O)[C@H]3N)O[C@@H]2Cn2cc(CCCCc3cn(C[C@H]4O[C@@H](O[C@@H]5[C@@H](O)[C@H](N)C[C@H](N)[C@H]5O[C@H]5O[C@H](CN)[C@@H](O)[C@H](O)[C@H]5N)[C@H](O)[C@@H]4O[C@H]4O[C@@H](CN)[C@@H](O)[C@H](O)[C@H]4N)nn3)nn2)[C@H](N)[C@@H](O)[C@@H]1O [DPA54] | – | – | – | – | 8.2 | 77.1 | 81 | – | 2.61e+07 | 31 | – | – | 17 | 69 | –
5 | GGCAGAUCUGAGCCUGGGAGCUCUCUGCC (structured_RNA) [HIV-1 TAR RNA] | – | – | – | – | – | – | – | – | – | – | – | – | – | – | 86 ± 9
